Assay results published in ChEMBL document CHEMBL4513216, “Probing the Open Global Health Chemical Diversity Library for Multistage-Active Starting Points for Next-Generation Antimalarials” (ACS Infect Dis, 2020).

Test: Toxicity liver stage against HepG2, at 10uM
Format: cell-based
Design: test concentration 10 uM, cell line HepG2-A16-CD81EGFP
Settings: human, HepG2-A16-CD81EGFP cells; read-out: INHIBITION
Summary of the method: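 Uninfected HepG2-A16-CD81EGFP cells, 3 × 10^3 per well, 1536-well, plated on prespotted compound at 10 μM final, parasite-free screening media added to match infected plates; puromycin 10 μM positive, DMSO 0.5% negative; run in parallel with 48 h PbLuc assay at 37 °C, 5% CO2; viability by CellTiter-Glo luminescence, normalized to controls.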

Structure (SMILES)	cytotoxicity at 10 µM
Cc1ocnc1C(=O)N1CCC(c2nccn2Cc2ccncc2)CC1	-8.26%
O=S(=O)(C1CC1)N1CCC2(CC1)CN(Cc1nccs1)CCO2	8.1%
C[C@H]1CN(C)C[C@@]12COCCN(C(=O)Cc1ccccc1)C2	3.65%
Cc1cc(CS(=O)(=O)N(C)C(C)c2ccc(F)cc2)on1 (stereo not given)	6.72%
Cn1ncc(Cl)c1C(=O)N1CCC(c2nnsc2S(C)(=O)=O)CC1	-4.7%
Cc1cc(F)c(S(=O)(=O)Nc2ccn(CCCC#N)n2)cc1F	19.3%
CCCSCC(=O)Nc1ncn(CC(=O)NCc2ccccc2)n1	19.2%
COCCC(=O)N1CCCC(c2nc(O)cc(-c3ccncc3)n2)C1 (stereo not given)	-24.9%
COc1ccccc1CC(NC(=O)N1CCC[C@@H]1CO)C(C)C (stereo not given in full)	3.34%
CC(C)Oc1ccc(CC2=N[C@](C)(CO)CO2)cc1	16.3%
CC(=O)N1CCc2[nH]cnc2C12CCN(C(=O)Cc1cccs1)CC2	7.2%
CCOc1ccc(NC(=O)C2OC(c3cccs3)=NN2C(C)=O)cc1 (stereo not given)	4.77%
CNc1cc(CCNC(=O)c2cccnc2)nc(-c2ccncc2)n1	1.52%
COCCN(CCC#N)S(=O)(=O)c1cc(F)ccc1F	-9.91%
CN(C)c1cc(C(=O)N2CCN(S(C)(=O)=O)CC2)ccn1	-4.46%
Cc1ccoc1C(=O)N1Cc2c(CN3CCCCC3)nn(C)c2C1	-1.16%
Cc1ccccc1CCC1CCCN(C(=O)Cc2cc(=O)[nH]c(N)n2)C1 (stereo not given)	4.6%
CS(=O)(=O)N1CC[C@H]2C[C@@H](C(=O)N3CCOCC3)O[C@@H]2C1	2.28%
CCc1cnc(NCC(c2cccnc2)N2CCOCC2)nc1 (stereo not given)	9.6%
COc1ccc(C2CCCN2S(=O)(=O)N(C)C)cc1 (stereo not given)	5.08%
COC(C(=O)NC1CC1)c1ccccc1 (stereo not given)	-3.73%
Cc1nn(Cc2ccc(C(=O)NCCCN3CCOCC3)o2)c(C)c1Cl	-5.47%

Structure (SMILES)	cytotoxicity at 10 µM
Cn1cnnc1C1CCCN(C(=O)NCCOc2ccccc2)C1 (stereo not given)	7.48%
CC(C)Oc1ccc(CN2CCC(c3n[nH]c4ncccc34)CC2)cc1	-21.4%
O=C(O)[C@H]1CCCN1CCOc1cccc(Cl)c1	17%
COc1cc(N2CC[C@@H]3O[C@@H](C(=O)NC(C)C)C[C@@H]32)ncn1	7.66%
COc1cccc(C(=O)NC(C)CCN2CCOCC2)c1F (stereo not given)	-45.2%
O=C(c1ccc(-c2ccc(O)nc2)s1)N1CCSCC1	3.96%
COCC1CC2(CCN(C(=O)c3ccc(F)c(Cl)c3)CC2)CO1 (stereo not given)	-131%
c1ccc(CN2CCN(C3CCOC4(CCOCC4)C3)CC2)nc1 (stereo not given)	-0.971%
Cc1noc(C(C)N2CCN(CCn3ccccc3=O)CC2)n1 (stereo not given)	5.31%
Cc1occc(=O)c1OCC(=O)N1CCN(c2ccccc2)CC1	-2.88%
COCCN1CCC2(CC1)CC(c1ccccc1)C(=O)N2C (stereo not given)	7.91%
Cc1cccc(C(=O)N2CCCCC2c2nc3cc(F)ccc3[nH]2)n1 (stereo not given)	-1.99%
Cn1ccnc1COc1ccc(CSc2nnnn2C)cc1	-0.613%
Cc1cc(C(O)CCNC(=O)COc2ccccc2C)c(C)o1 (stereo not given)	2.86%
OC1(CNCc2noc(Cc3ccccc3)n2)CCCNC1 (stereo not given)	5.19%
CCN1CCN(S(=O)(=O)c2cc(C)c(C)cc2Br)CC1	-9.74%
O=C(Nc1ccccc1OCCc1ccccn1)NC1CCOCC1	2.43%
Cc1ncc(CN2CCC(O)(c3ccccc3F)CC2)cn1	0.46%
CCC1(C(=O)O)CCCN(CCOCc2ccccc2)C1 (stereo not given)	7.33%
Cn1cc(N2CCCC(NCc3cccc4c3OCCCO4)C2)cn1 (stereo not given)	-8.58%
c1ccc(CCN2CCN(c3ccc4nncn4n3)CC2)nc1	-7.93%
O=C(c1ccc(NCc2cccc(F)c2)cc1)N1CCCC1	10.1%

Structure (SMILES)	cytotoxicity at 10 µM
O=C(c1cnc(-c2noc3cc(N4CCCC4)ccc23)s1)N1CCCC1	-3.83%
CN1CCN(c2ncc3c(=O)n(-c4cccc(F)c4)c(=O)[nH]c3n2)CC1	-8.85%
Cc1nc2n(n1)CC(NCCCc1nc(-c3cccs3)no1)CC2 (stereo not given)	-4.38%
O=C1CCCN1CCN1CCCC(c2ccn[nH]2)C1 (stereo not given)	-16.7%
O=C(c1ccnnc1)N1CCN2C[C@H](Oc3cccc(F)c3)C[C@H]2C1	-1.96%
CCn1ccnc1S(=O)(=O)Cc1ccc(C(N)=O)cc1	-3.8%
CN(C)CC(=O)N1CCc2ncnc(-c3ccsc3)c2CC1	-12.3%
Cc1cc(C)c2ncn(CCOCCO)c(=O)c2c1	8.17%
CC(C)C(C)NC(=O)c1cccn1Cc1cccnc1 (stereo not given)	-44%
CC(=O)N1CCN([C@@H]2CC[C@@H](NC(=O)c3cncc(C)c3)[C@H]2O)CC1	2.6%
COCCN1CCN(Cc2c(C)noc2C)Cc2ccc(C)nc21	3.47%
Cc1cnn(CC2CCCCN2C(=O)c2cccnc2N(C)C)c1 (stereo not given)	-7.37%
CCCC(=O)NC(C(=O)OC)c1cc(F)ccc1F (stereo not given)	8.55%
Nc1nc2c(c(N3CCCC(c4nnc5ccccn45)C3)n1)CCNC2 (stereo not given)	-3.57%
Cc1cc(C)c(CNC(=O)N2CCCC2c2cccc(F)c2)c(=O)[nH]1 (stereo not given)	5.22%
COc1ccc(CN2C[C@@H]3OCCN(CCN4CCCC4)[C@@H]3C2)cc1	-82.4%
CCn1c(C2CCCN(Cc3cc(C)cc(C)c3)C2)nn(C)c1=O (stereo not given)	-3.12%
CC(=O)N1CCCC1c1nc(C)no1 (stereo not given)	-14.8%
CC(C)Oc1ncnc2c1CCN(C(=O)c1cccn1C)CC2	6.95%
CC(C)N1[C@@H](C(=O)NCC2CC2)C[C@@H]2CN(Cc3ccco3)C[C@@H]21	3.41%
CCCNC(=O)c1ccc(NC(=O)NC(C)c2ccccn2)cc1 (stereo not given)	9.15%
CC(C)(C)CC(=O)N1CC[C@@H](CC(=O)O)[C@@H](CCN2CCCCC2)C1	-1.11%

Structure (SMILES)	cytotoxicity at 10 µM
CC(=O)N1CC2(CCN(C(=O)c3ccc4c(c3)OCCO4)CC2)C1	-11.8%
COc1cccc2c1OCC(C(=O)N1CCC(NS(C)(=O)=O)CC1)C2 (stereo not given)	1.49%
COc1cccc2ccn(CC(=O)NCCC(C)C)c12	-43.3%
CCc1cc(NCc2cccnc2N2CCCCC2)n2ncnc2n1	10.5%
CN(C(=O)NCCCN1CCCC1)C1CCN(c2ccccc2)C1=O (stereo not given)	0.864%
CC(=O)N1CCOC(c2c(C(=O)O)sc3ccccc23)C1 (stereo not given)	5.76%
CN1CCC(N(CCc2ccccc2)C(=O)c2ccc(C#N)cc2)CC1	-2.37%
Cc1ccc(S(=O)(=O)NCC2CNCCOC2)cc1Cl (stereo not given)	0.858%
CNC(=O)[C@@H]1C[C@@H](N)CN1Cc1ccc2cccc(OC)c2n1	0.719%
NC(=O)C1CNCCN1C(=O)COc1ccccc1 (stereo not given)	1.6%
CNC(=O)CCN(C)c1nc(-c2ccncc2)nc2c1CCNC2	-1.54%
CN(CCOCC1CC1)C(=O)Nc1ccc([S+](C)[O-])c(F)c1 (stereo not given)	-1.7%
Cc1n[nH]cc1C(=O)N1CCCC(n2nnc3cc(F)ccc32)C1 (stereo not given)	-2.91%
Cc1cc(=O)n2nc(Oc3cccc(I)c3)sc2n1	3.63%
Cc1nc(N2CCOCC2)nc2c1CCN(Cc1ccsc1)CC2	-130%
Cc1nn(C)c(N2CCOCC2)c1CNCc1ccnn1C	-1.66%
CNC(=O)C1(CCCc2cccnc2)CCCCN1 (stereo not given)	2.34%
CC(=O)Nc1cccc2c1ccn2CC(=O)Nc1n[nH]c(CC(C)C)n1	-0.473%
Cc1cccc(C(C)(C)CNC(=O)CN(C)c2cnccn2)c1	1.79%
COc1c(C2CCCN2C(=O)c2ccc(C#N)cc2)c(C)nn1C (stereo not given)	-1.72%
COCC1c2nnn(CC3CC3)c2CCN1C(=O)c1ccncn1 (stereo not given)	-132%
CNc1ncccc1C(=O)N1CCN(C)C2(CCN(C)CC2)C1	7.16%

Structure (SMILES)	cytotoxicity at 10 µM
N#Cc1ccc(OC[C@]23COC[C@H]2CN(c2ncccn2)C3)nc1	-1.84%
COc1ccc(C(C#N)NC(=O)Cc2ccc(F)c(F)c2)c(OC)c1 (stereo not given)	21.6%
C[C@H](NC(=O)OC(C)(C)C)c1nnc(S(=O)(=O)Cc2cccc(F)c2)o1	-6.91%
O=C(c1c[nH]cn1)N1CCC(F)(F)C2(CCN(c3ccccn3)C2)C1 (stereo not given)	11%
CN1CCN(C(=O)C2SCCc3sccc32)CC1 (stereo not given)	-12.6%
Cc1nn(C)c2cn(C(C)C(=O)NCc3ccc(F)cc3)nc12 (stereo not given)	9.46%
CCc1c(C)sc2ncnc(N3C[C@H](O)[C@@H](N4CCCC4)C3)c12	-4.36%
Cc1c(F)cc(C(=O)O)cc1S(=O)(=O)Nc1ccc(F)c(C#N)c1	-6.02%
COc1ccc(C(=O)N2C[C@@H](O)[C@H](NCc3cnc(C)cn3)C2)cc1	3.34%
O=c1cc(N2CCNCC2)cnn1Cc1noc(C2CCCC2)n1	-53.5%
CN1CCC(c2cccc(Cc3ccc(C(F)(F)F)cc3)n2)CC1	3%
Cc1cc(F)ccc1S(=O)(=O)N1C[C@@H](C)[C@@](C)(O)C1	-7.25%
CCOc1ccnc(N2CCCN(C(=O)c3cc[nH]c3C)CC2)n1	0.893%
CC(C)Oc1ccccc1CNC(=O)c1[nH]ncc1Br	17.5%
CSCCC(=O)N1CCCCC1CCn1cccn1 (stereo not given)	-1.94%
CCN(c1ccc(C(=O)N2CCCC(C)C2)cc1)S(=O)(=O)CC (stereo not given)	-8.6%
CC(NCc1cnc(C2CCC2)s1)c1ccc(-n2cccn2)cc1 (stereo not given)	7.67%
CN(CC1CCCN1C)c1nccc(C2CCCC2)n1 (stereo not given)	-12.9%
CNCC(=O)NC1CC(C)(C)Cc2nc(C(C)(C)C)ncc21 (stereo not given)	10.2%
CC(C)NC(=O)[C@H]1C[C@H]2CN(C(=O)NC(C)C)C[C@@H]1O2	-105%
CC(O)CN1CCC(CNCc2ccc(S(C)(=O)=O)cc2)CC1 (stereo not given)	-21.4%
COc1ccc(C(=O)N2CCCC(C)C2)cc1F (stereo not given)	-11.6%
